# A selection: hits, their analogues and other compounds. The true share with any hit is near 2%.
# GRK2 aptamer HTS – compounds blocking aptamer binding on GRK2 – biochemical, human GRK2, bead flow cytometry, HTS, primary screen; Beta-adrenergic receptor kinase 1 (Homo sapiens), P25098; FAM-aptamer displacement from GRK2; inhibition of aptamer binding, % at 10 µM; 330,000 tested, 0.59% active;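 active means inhibition of aptamer binding above 40%, roughly 3 SD of noise, on plates passing a quality check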;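 further: median bead fluorescence of bound FAM aptamer so fluorescent compounds give negative values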
# Arr AP2 block – inhibitors of beta-arrestin/AP2 binding, primary screen, biochemical, GPCR trafficking, flow cytometry; 340,000 tested, 0.31% active; AID 504490, 2011; inhibition, % at 10 µM; FITC-arrestin peptide / GST-AP2 beads; AP2 beta2 appendage carries R879A mutation;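 active means inhibition above a set limit, near 3 SD of compounds lacking own fluorescence, cut at about 54% in these data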;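 further: plate controls were DMSO wells for no effect and 5 µM unlabelled arrestin peptide for full effect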
#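 Assay system: GST-AP2 R879A bound to glutathione beads, E. coli-expressed; Medium: PBS with 0.05% Tween 20 and 0.1% BSA; Also added: fluorescein-tagged arrestin peptide at 50 nM final; Timing: 12 min plus 1 h, RT; Measured by: flow cytometry, FL1 (488/535 nm); Evaluation: percent drop in bead-associated FITC signal.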
# Hep lipid drop – inhibitors of hepatocyte lipid droplet formation, primary screen, imaging, high-throughput imaging, BODIPY stain; AML12 mouse hepatocytes, oleate lipid droplets; inhibition, % at 6.5 µM; 240,000 tested, 0.4% active; AID 1656, 2009;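 active means lipid droplet intensity inhibited by at least 50%, with more than 500 cells counted; inconclusive means wells with under 300 cells, treated as cytotoxic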
#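 Assay system: AML12 mouse liver cells | Compound dosing: One dose, 6.5 µM compound | Read-out basis: Droplet intensity reduction, % inhibition | Measured by: Fluorescence imaging, 20x objective, two fields per well | Schedule: Overnight treatment with compound plus oleate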
# H9c2 TAG inh – inhibitors of triacylglycerol accumulation, primary screen, cell-based, uHTS, fluorescence, H9c2. inhibition, % at 12.5 µM. 230,000 tested, 0.66% active. H9c2 cells, Nile Red lipid (TAG) fluorescence; cells loaded with 200 µM oleic acid;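 active means pattern-corrected inhibition of lipid staining of at least 50% with the nuclear-stain viability signal not falling by more than 50%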;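 further: 0% = DMSO wells and 100% = triacsin C control wells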
# NTR1 agonist – agonists of human NTR1, primary screen, imaging, U2OS cells, beta-arrestin-GFP, high content; NTR1-U2OS beta-arrestin-GFP spot imaging, agonist mode; 330,000 tested, 0.17% active; activation, % at 20 µM; AID 493036, 2011; Neurotensin receptor type 1 (Homo sapiens), P30989;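 active means activation at or above 40% of the spot to cytoplasm intensity ratio, with at least 20 cells analyzed; inconclusive means wells under 20 cells, flagged as cytotoxic or low count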;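 further: 0% = DMSO without peptide and 100% = 100 nM NTR1 peptide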
# B2AR ag – beta2AR agonists driving receptor internalization, primary screen, cell-based, FAP fluorogen, flow cytometry | Beta-2 adrenergic receptor (Homo sapiens), P07550 | Am2.2-beta2AR cells | response, % (concentration not given with the values) | 340,000 tested, 0.43% active;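 active means response above a set limit, near 3 SD of response in nonfluorescent compounds, cut at about 42% in these data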
# Target sequence (P07550 whole entry, looked up): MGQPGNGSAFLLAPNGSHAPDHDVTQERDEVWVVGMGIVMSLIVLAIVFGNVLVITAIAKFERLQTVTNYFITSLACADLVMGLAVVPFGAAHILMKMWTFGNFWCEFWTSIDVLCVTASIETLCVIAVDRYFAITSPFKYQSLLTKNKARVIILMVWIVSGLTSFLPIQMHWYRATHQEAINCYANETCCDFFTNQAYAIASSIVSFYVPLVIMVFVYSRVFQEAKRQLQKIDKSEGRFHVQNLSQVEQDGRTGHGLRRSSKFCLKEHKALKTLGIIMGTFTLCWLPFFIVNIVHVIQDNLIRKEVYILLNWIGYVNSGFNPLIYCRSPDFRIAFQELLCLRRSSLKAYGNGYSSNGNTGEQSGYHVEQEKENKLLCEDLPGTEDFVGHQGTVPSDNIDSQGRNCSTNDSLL
# An asterisk follows results filed as active; ? = inconclusive; . = no result shown.
SMILES,GRK2 aptamer HTS,Arr AP2 block,Hep lipid drop,H9c2 TAG inh,NTR1 agonist,B2AR ag
Cc1ccc(S(=O)(=O)N(C)C[C@@H]2OCc3cnnn3CCCC(=O)N([C@@H](C)CO)C[C@@H]2C)cc1,.,.,.,11,.,.
O=C(NCc1ccco1)C1CC(=O)N(c2cccc(Cl)c2)C1 (configuration not stated),1,-2,-6,.,4,4
CCOC(=O)[C@H]1[C@H]2COc3ccc(Br)cc3[C@@H]2N2C(=O)c3ccc(C)cc3NC(=O)[C@@]12C,.,-7,.,2,-2,-7
CCN1C(N(C)CCc2c[nH]c3ccccc23)=N[C@@H](c2cccc(C(F)(F)F)c2)C(C(=O)OC)=C1C,0,-14,.,112*,15,37
CN(C)CCCN(C(=O)c1ccc([N+](=O)[O-])o1)c1nc2cc3c(cc2s1)OCO3,55*,-6,-1,.,1,6
COc1ccc2cc3cc(C(=O)Nc4ccccc4N4CCN(C)CC4)oc3nc2c1,1,5,.,53*,10,19
O=C1C(Cl)=C(Nc2ccc(O)cc2)C(=O)c2ccccc21,0,3,7,5,-2,73*
CN(C)c1ccc(CCc2ccc(N)cc2)cc1,0,23,.,0,1,17
CN(C)C=NC(=O)c1[nH]c2ccc(Cl)cc2c1-c1ccccc1,0,29,-7,.,38,49*
NC(=O)c1cccc(-c2ccnc3c2CC(C(=O)NCc2ccco2)O3)c1 (configuration not stated),.,.,.,39,.,.
CC(C)(C)c1ccc(-c2nc(O)c(CC(=O)O)s2)cc1,51*,.,-3,.,-1,.
CCOc1ccc(CCNC(=O)COC(=O)Cc2ccc(OC)c(OC)c2)cc1OCC,0,3,.,28,2,4
COc1ccc(CC(=O)Nc2ccc(S(=O)(=O)N3CCC(C)CC3)cc2)c(OC)c1,0,-9,.,4,-1,-9
O=C1C(O)=C(O)C(=O)c2ccccc21,3,2,.,.,0,97*
Cc1ccccc1NC(=O)Cc1nc(COC(=O)c2cc([N+](=O)[O-])ccc2N)cs1,55*,2,-2,3,4,11
COc1ccc(OC(=O)COc2ccc(Cl)cc2)cc1,3,4,9,-5,1,4
Cn1cnnc1SCc1ccc(C(=O)N=Nc2c(O)n(C)c3ccccc23)cc1,1,-4,0,.,1,100*
Clc1ccccc1NN(Cc1ccncc1)c1ccccc1Cl,.,.,.,10,.,.
Nc1c(C(=O)Nc2ccccc2Cl)nnn1-c1ccc2c(c1)OCCO2,0,6,-4,.,6,-1
O=C(COc1ccccc1)N=C1SC2CS(=O)(=O)CC2N1c1cccc(F)c1 (configuration not stated),0,1,-18,.,-1,48*
CCn1c(=O)c2c(nc3n2CCCN3CCc2ccc(OC)c(OC)c2)n(C)c1=O,2,10,-26,.,1,5
O=C(N/N=C/c1coc2ccccc2c1=O)c1cn(-c2ccccc2)nc1-c1ccccc1,0,-13,-1,.,4,57*
CCN1C(=O)/C(=C/c2ccc(N3CCCC3)cc2)NC1=S,0,-8,65*,-34,0,-113
Cc1cc(-c2nnc(SCC(=O)Nc3cccc(Cl)c3)n2N)n[nH]1,2,-6,0,.,0,4
O=C(N/N=C/c1cc([N+](=O)[O-])ccc1O)c1cccc2cc[nH]c12,3,26,0,61*,7,5
SMILES,GRK2 aptamer HTS,Arr AP2 block,Hep lipid drop,H9c2 TAG inh,NTR1 agonist,B2AR ag
O=C(NN1CCOCC1)c1cc(-c2cccc(Cl)c2)nc2ccccc12,0,28,.,.,0,-6
Cc1cc(NC(=O)CCC(=O)N(CC(=O)NC2CCCC2)c2ccc(F)c(Cl)c2)no1,0,17,-4,.,-2,7
COC(=O)NNC(=O)COc1ccc(Br)c(C)c1,1,-2,-1,.,0,6
COc1cccc(-n2nc(C#N)c(Cl)cc2=O)c1,.,8,?,.,-2,84*
COCCNCC(O)CON=C1c2ccccc2-c2ccccc21 (configuration not stated),0,34,5,6,3,3
CCN1CCN(Cc2ccc(NC(=O)c3ccc(C)c(NC(=O)c4cc(-c5ccc(Br)cc5)n[nH]4)c3)cc2C(F)(F)F)CC1,0,0,3,66*,2,18
O=C(O)c1ccc(N/N=C/C=C/c2ccccc2[N+](=O)[O-])cc1,3,31,0,6,-1,1
C/C(=N\Nc1nc2ccccc2s1)c1cccs1,0,-7,6,.,4,10
COc1cc(CNc2ccc(N3CCCC3)cc2)cc(Cl)c1OC,0,46,-8,54*,7,13
CC(=O)Nc1ccc(S(=O)(=O)N(C)CC(=O)OCC(=O)c2ccc3c(c2)NC(=O)CO3)cc1,0,-4,.,12,-1,-1
CCCCOC(=O)c1ccc(NC(=O)/C=C/c2cccs2)cc1,3,9,65*,.,12,7
CCOC(=O)c1ccc(NC2=CC(=O)C(=O)c3ccccc32)cc1,0,-10,.,80*,1,7
COc1cc(NC(=O)COC(=O)C2CC(O)CN2S(=O)(=O)c2ccc(Cl)cc2)c(C)cc1[N+](=O)[O-] (configuration not stated),.,-10,.,6,.,-1
COc1cc(C(=O)Nc2ccc(C(F)(F)F)cc2)ccc1OCC(=O)N1CCOCC1,.,10,.,30,-1,0
O=C(N/N=C/c1cn(Cc2cccc(F)c2)c2ccccc12)c1cc(O)cc(O)c1,89*,20,-30,.,3,3
COc1ccc(OCCC(=O)OCC(=O)NCc2ccco2)cc1,9,4,.,8,-2,-1
O=C(Cn1ccc2ccccc2c1=O)Nc1ccc2c(c1)OCO2,0,4,-4,-10,3,-12
CC(=O)SC(C[N+](=O)[O-])c1cn(C(C)=O)c2ccccc12 (configuration not stated),1,26,.,6,13,49*
COc1ccccc1CNC(=O)c1ccc2nc3[nH]c4ccccc4c3nc2c1,0,-4,73*,.,7,8
COc1cc2c(cc1OC)[C@@H](NC(=O)CCC1CCCCC1)[C@H](O)C2,1,-2,.,-8,-2,4
Cc1cc(=O)oc2cc(OCc3ccc(C(=O)OCC(=O)NC4CCS(=O)(=O)C4)cc3)ccc12 (configuration not stated),9,26,4,5,1,5

# Screening data as filed in PubChem BioAssay.
